Data: article PMC4561054 (Drugs in R&D, 2015)
Several values for one entry are separate records, joined by “and”; a condition that tells them apart may be missing. Equal values may be shown once. Entries after “also recorded” stand apart in the source; their conditions may differ. Read-outs that look alike come from different tables or passages of the source.

Key:
[1] = cited from earlier work
[2] = cited from earlier work; remark: listed apart in the source
[3] = 14C-simeprevir mass balance study; assay type: in vivo, human; conditions: as summarised in Discussion
In short: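 Healthy adult males (18–55 y, BMI 18.0–30.0 kg/m2, nonsmokers). Single oral 200-mg dose of 14C-labelled plus unlabelled test compound in polyethylene glycol 400, fed, 1.85 MBq total. Urine pooled at 0–8, 8–16, 16–24, 24–36 and 36–48 h, then every 24 h. Every stool collected until ≥Day 8, <2 % of dose excreted per 24 h, and ≥7 stools. Radioactivity read by […] and expressed as % of dose; six subjects.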

[4] = Safety and tolerability, Study 2; assay type: in vivo, human
In short: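 Non-HCV-infected adults (18–70 y). Severe renal impairment group had MDRD eGFR ≤29 mL/min/1.73 m2 and no dialysis. Controls had eGFR ≥80 and were matched for sex, race, age and BMI. All took 150 mg test compound orally daily, fed, for 7 days. Subject-reported AEs recorded; hematology/biochemistry on Days 1, 3, 5, 7 and 8; urinalysis and ECG on Days 1 and 7.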

HCV genotype 1 [5] = conditions: treatment-naïve patients, simeprevir plus ribavirin and pegylated interferon, cited from earlier work
[6] = cited from earlier work; remark: listed apart in the source
[7] = assay type: in vivo, human; conditions: for half-life: both, human, plasma, oral, 150 mg, Mean half-life
In short: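 Severe renal impairment (eGFR ≤29 mL/min/1.73 m2) versus matched normal-function subjects (eGFR ≥80), n = 8 each. Oral 150 mg test compound capsule daily, fed, for 7 days; Day 7 dose given after ≥10-h fast plus standard breakfast. Plasma drawn pre-dose Days 5–6 and on Day 7 at 0–72 h; LC-MS/MS. Noncompartmental Cmin, Cmax and AUC24 taken on log scale. Linear mixed-effects model gave LS means and 90 % CI of group difference.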

plasma proteins = test: Unbound simeprevir in plasma; assay type: in vitro ADME, human
In short: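 Subjects with severe renal impairment or matched normal renal function, given 150 mg test compound orally daily for 7 days. Blood drawn pre-dose and 4 h post-dose. Unbound concentration measured by dialysis, then liquid scintillation counting of spiked tritiated test compound. Mean and SD reported per time point, plus fraction unbound.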

[8] = preclinical studies; cited from earlier work
[9] = Safety evaluation, Study 1; assay type: in vivo, human
In short: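 Six healthy male nonsmokers (18–55 y) given one oral 200-mg dose of radiolabelled test compound in polyethylene glycol 400, fed. Safety covered subject-reported AEs, hematology, biochemistry, coagulation, urinalysis and electrocardiogram. Descriptive statistics only.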

HCV genotype 1 [10] = conditions: COSMOS; simeprevir plus sofosbuvir with or without ribavirin; cited from earlier work
[11] = 14C-daclatasvir excretion study
[12] = moderate to severe renal impairment vs healthy, single 400-mg dose
[13] = renal impairment group, treatment phase
[14] = subject with rhabdomyolysis (also on high-dose fenofibrate), Day 9
[15] = whole study period, six healthy subjects

Compound: COC(=O)N[C@H](C(=O)N1CCC[C@H]1c1nc(-c2ccc(-c3ccc(-c4c[nH]c([C@@H]5CCCN5C(=O)[C@@H](NC(=O)OC)C(C)C)n4)cc3)cc2)c[nH]1)C(C)C [daclatasvir]
- Increase in AUCinf ([1]; ESRD): ~51%
- Increase in AUCinf ([1]; moderate renal impairment): approximately 18%
- Increase in AUCinf ([1]; severe renal impairment): ~39%
- Recovery from the feces [2, 11]: 88%
- Total radioactivity dose eliminated in urine [2, 11]: 6.6%
- Renal excretion [2]: < 10%

Compound: NC(=O)c1ncn([C@@H]2O[C@H](CO)[C@@H](O)[C@H]2O)n1 [ribavirin]
- Decrease in apparent clearance [1, 12]: 50–75%
- Increase in AUC [1, 12]: two- to three-fold increase
- Radioactivity excreted in the urine ([2]; 600-mg 14C-ribavirin dose): 61%

Compound: COc1ccc2c(O[C@@H]3C[C@H]4C(=O)N[C@]5(C(=O)NS(=O)(=O)C6CC6)C[C@H]5/C=C\CCCCN(C)C(=O)[C@@H]4C3)cc(-c3nc(C(C)C)cs3)nc2c1C [simeprevir]
- 14C-simeprevir excreted in the urine [3]: < 2%
- Deaths or AEs resulting in permanent premature discontinuation of simeprevir ([4]; Study 2): No deaths or AEs resulting in permanent premature discontinuation of simeprevir occurred
- Severity of most AEs ([4]; Study 2, both groups): grade I or II; also recorded: grade 1 or 2
- Subjects with at least one AE ([4]; control group, treatment phase): 12.5%
- Subjects with at least one AE ([4]; control group, whole study period): 37.5%
- Severity of rhabdomyolysis ([4]; one subject of renal impairment group, also receiving fenofibrate): grade 3
- Subjects with at least one AE [4, 13]: 50%
- Subjects with hyperbilirubinemia [4, 13]: 12.5%
- Subjects with hypertension [4, 13]: 12.5%
- Subjects with increased blood alkaline phosphatase [4, 13]: 12.5%
- Subjects with myalgia [4, 13]: 12.5%
- Subjects with rhabdomyolysis [4, 13]: 12.5%
- Subjects with at least one AE ([4]; renal impairment group, whole study period): 50%
- Relatedness of rhabdomyolysis and myalgia (investigator) ([4]; same subject, also taking high-dose fenofibrate): probably related to simeprevir
- Creatine kinase level [4, 14]: 96.76 μkat/L
- Creatine kinase muscle brain fraction levels [4, 14]: 20.84 µg/L and 19.45 µg/L
- Myoglobin levels [4, 14]: 1200 µg/L and 1475 µg/L and 1476 µg/L
- SVR rate (HCV genotype 1 [5]; QUEST-1): 80%
- SVR rate (HCV genotype 1 [5]; QUEST-2): 81%
- half-life ([6]; HCV-infected subjects with normal renal function): 41 h
- AUC (range of concentrations observed in phase III studies) ([6]; HCV-infected subjects without renal impairment): 4848–449,185 ng·h/mL
- Concentrations in subjects with HCV infection compared with non-HCV-infected subjects [6]: two- to three-fold higher
- AUC24h higher in severe renal impairment compared with healthy subjects ([7]; based on LS mean ratio, Day 7): 62%
- Cmax higher in severe renal impairment compared with healthy subjects ([7]; based on LS mean ratio, Day 7): 34%
- half-life ([7]; healthy subjects): 16.7 h
- half-life ([7]; subjects with severe renal impairment): 24 h
- Mean unbound plasma concentration (plasma proteins; matched healthy subjects, 4 h post-dose, SD 0.2574): 0.2714
- Mean unbound plasma concentration (plasma proteins; matched healthy subjects, pre-dose, SD 0.1567): 0.1142
- Mean unbound plasma concentration (plasma proteins; subjects with renal impairment, 4 h post-dose): 0.4216 (SD 0.3319)
- Mean unbound plasma concentration (plasma proteins; subjects with renal impairment, pre-dose): 0.2892 (SD 0.4411)
- Tissue distribution [8]: predominately distributed to the liver and intestines with low distribution (similar or less than plasma) to the kidneys
- Deaths or AEs resulting in permanent premature discontinuation ([9]; Study 1): No deaths or AEs resulting in permanent premature discontinuation from the study occurred
- Dry mouth, subjects [9, 15]: one subject
- Increased ALT and AST levels, subjects [9, 15]: two subjects
- Prolonged aPTT, subjects [9, 15]: two subjects
- Subjects with at least one AE ([9]; whole study period, six healthy subjects, single 200-mg dose): five subjects
- SVR rates (HCV genotype 1 [10]): 92–94%

Compound: CC(C)OC(=O)[C@H](C)N[P@](=O)(OC[C@H]1O[C@@H](n2ccc(=O)[nH]c2=O)[C@](C)(F)[C@@H]1O)Oc1ccccc1 [sofosbuvir]
- Increase in AUCinf ([1]; mild renal impairment vs normal renal function, single 400-mg dose): 61%
- Increase in AUCinf ([1]; moderate renal impairment vs normal renal function, single 400-mg dose): 107%
- Increase in AUCinf ([1]; severe renal impairment vs normal renal function, single 400-mg dose): 171%
- 14C-sofosbuvir recovered from the urine ([2]; 400-mg 14C-sofosbuvir dose): 80%
